The record followed here is ChEMBL document CHEMBL1132870, “Solid-phase parallel synthesis of azarene pyrrolidinones as factor Xa inhibitors” (Bioorg Med Chem Lett, 2000).

The target in one assay is T1, Coagulation factor X (Oryctolagus cuniculus) (UniProt O19045).
T1 sequence (whole entry): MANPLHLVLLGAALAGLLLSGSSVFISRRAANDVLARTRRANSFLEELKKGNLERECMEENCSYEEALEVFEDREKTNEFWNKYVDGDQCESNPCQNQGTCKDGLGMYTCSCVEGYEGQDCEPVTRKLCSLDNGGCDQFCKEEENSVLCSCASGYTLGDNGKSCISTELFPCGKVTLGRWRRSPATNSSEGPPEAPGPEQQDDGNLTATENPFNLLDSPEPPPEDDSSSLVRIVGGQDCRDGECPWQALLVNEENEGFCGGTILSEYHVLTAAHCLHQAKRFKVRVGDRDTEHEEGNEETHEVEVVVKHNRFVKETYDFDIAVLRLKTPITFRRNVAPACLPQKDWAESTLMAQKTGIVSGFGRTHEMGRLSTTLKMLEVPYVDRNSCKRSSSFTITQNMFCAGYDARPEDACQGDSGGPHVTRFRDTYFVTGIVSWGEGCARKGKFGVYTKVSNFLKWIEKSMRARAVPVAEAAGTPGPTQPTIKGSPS
The assay is described as follows: Compound was tested for its inhibitory activity against Coagulation factor X at a concentration of 0.1 uM.
On to `O=C1[C@@H](NS(=O)(=O)c2cc3ccc(Cl)nc3s2)CCN1CCNc1ccncc1`, for which the inhibition (in general, the drop in the measured response relative to a control, in per cent) is 53%. The same measure, in the same setting: with `O=C1[C@@H](NS(=O)(=O)c2cc3ccc(Cl)cc3s2)CCN1Cc1cc2cc[nH]cc-2n1` the figure was 50%; with `O=C1[C@@H](NS(=O)(=O)c2ccc(-c3ccc(Cl)s3)s2)CCN1CCNc1ccncc1`, 77%. With `O=C1[C@@H](NS(=O)(=O)c2cc3ccc(Cl)cc3s2)CCN1CCNc1ccncc1`, the inhibition was 57%. The same measure, in the same setting: under `O=C1[C@@H](NS(=O)(=O)c2ccc(-c3ccc(Cl)s3)s2)CCN1Cc1cc2c[nH]ccc-2n1` stands 62%; under `O=C1[C@@H](NS(=O)(=O)c2cc3ncccc3s2)CCN1Cc1cc2cc[nH]cc-2n1`, 52%.

A further assay deals with T1, Coagulation factor X (Oryctolagus cuniculus). The assay is described as follows: Compound was tested for its inhibitory activity against Coagulation factor X at a concentration of 0.2 uM.
The molecule `O=C1[C@@H](NS(=O)(=O)c2cc3c(Cl)nccc3s2)CCN1Cc1cc2cc[nH]cc-2n1` returned an inhibition of 52%.

A further assay shares this target. Put plainly: Compound was tested for its inhibitory activity against Coagulation factor X at a concentration of 0.3 uM.
For `O=C1[C@@H](NS(=O)(=O)c2ccc(-c3ccc(Cl)s3)s2)CCN1Cc1cc2cc[nH]cc-2n1`, the inhibition is 53%. Same read-out and setting: with `O=C1[C@@H](NS(=O)(=O)c2cc3ncccc3s2)CCN1Cc1cc2[nH]cccc-2n1` the figure was 58%.

The target is the same in another assay. The assay is described as follows: Inhibitory activity against coagulation factor X at a concentration of 1 uM. In short, it runs like this: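 Triplicate screen. DMSO stocks were diluted to 1 µM final inhibitor in 0.05 M Tris, 0.15 M NaCl, 0.1% PEG-8000, pH 7.5. Incubated 30 min at rt with 1 nM fXa, then 200 µM Spectrozyme chromogenic substrate added. Initial rates read at 405 nm over 5 min in kinetic mode; % inhibition reported.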
Consider `O=C1[C@@H](NS(=O)(=O)c2nc3cc(Cl)ccc3[nH]2)CCN1Cc1cc2cc[nH]cc-2n1`, for which the inhibition was 21%. Same read-out and setting: under `O=C1[C@@H](NS(=O)(=O)c2ccc(-c3ccon3)s2)CCN1CCNc1ccncc1` stands 22%. Still for that read-out and setting: under `O=C1[C@@H](NS(=O)(=O)c2ccc(-c3ccccn3)s2)CCN1Cc1cc2c[nH]ccc-2n1` stands 11%; under `CC(C)(C)c1ccc(S(=O)(=O)N[C@H]2CCN(Cc3cc4c[nH]ccc-4n3)C2=O)cc1`, 14%. On the same count and under the same terms, with `O=C1[C@@H](NS(=O)(=O)c2ccc(-c3ccncc3)s2)CCN1Cc1cc2[nH]cccc-2n1` the figure was 35%. Molecule `O=C1[C@@H](NS(=O)(=O)c2cc3c(Cl)nccc3s2)CCN1CCNc1ccncc1` showed an inhibition of 39%.

Consider `O=C1[C@@H](NS(=O)(=O)c2nc3cc(Cl)ccc3[nH]2)CCN1Cc1cc2[nH]cccc-2n1`, for which the inhibition was 14%. Still for that read-out and setting: under `Cc1c(S(=O)(=O)N[C@H]2CCN(Cc3cc4c[nH]ccc-4n3)C2=O)sc2ccc(Cl)cc12` stands 37%. On the same count and under the same terms, under `O=C1[C@@H](NS(=O)(=O)c2cc3ccc(Cl)nc3s2)CCN1Cc1cc2cc[nH]cc-2n1` stands 50%.

Molecule `CC(C)(C)c1ccc(S(=O)(=O)N[C@H]2CCN(CCNc3ccncc3)C2=O)cc1` returned an inhibition of 14%. Still for that read-out and setting: under `O=C1[C@@H](NS(=O)(=O)c2cc3ccc(Cl)nc3s2)CCN1Cc1cc2[nH]cccc-2n1` stands 23%; under `CC(C)(C)c1ccc(S(=O)(=O)N[C@H]2CCN(Cc3cc4cc[nH]cc-4n3)C2=O)cc1`, 57%; under `O=C1[C@@H](NS(=O)(=O)c2ccc(-c3ccccn3)s2)CCN1CCNc1ccncc1`, 18%. The same measure, in the same setting: under `O=C1[C@@H](NS(=O)(=O)c2ccc(-c3ccon3)s2)CCN1Cc1cc2[nH]cccc-2n1` stands 31%; under `CC(C)(C)c1ccc(S(=O)(=O)N[C@H]2CCN(Cc3cc4[nH]cccc-4n3)C2=O)cc1`, 22%. Same read-out and setting: under `O=C1[C@@H](NS(=O)(=O)c2cc3cccnc3s2)CCN1CCNc1ccncc1` stands 23%; under `O=C1[C@@H](NS(=O)(=O)c2nc3cc(Cl)ccc3[nH]2)CCN1CCNc1ccncc1`, 29%; under `O=C1[C@@H](NS(=O)(=O)c2cc3ncccc3s2)CCN1Cc1cc2c[nH]ccc-2n1`, 61%. Take `O=C1[C@@H](NS(=O)(=O)c2ccc(-c3ccncc3)s2)CCN1Cc1cc2c[nH]ccc-2n1`: the inhibition was 21%. Same read-out and setting: under `O=C1[C@@H](NS(=O)(=O)c2cc3ccnc(Cl)c3s2)CCN1CCNc1ccncc1` stands 23%; under `O=C1[C@@H](NS(=O)(=O)c2cc3ccc(Cl)nc3s2)CCN1Cc1cc2c[nH]ccc-2n1`, 51%. As for `O=C1[C@@H](NS(=O)(=O)c2ccc(-c3ccon3)s2)CCN1Cc1cc2c[nH]ccc-2n1`, the inhibition came out at 17%.

In the case of `O=C1[C@@H](NS(=O)(=O)c2cc3cccnc3s2)CCN1Cc1cc2[nH]cccc-2n1`, the inhibition came out at 44%. On the same count and under the same terms, with `O=C1[C@@H](NS(=O)(=O)c2cc3ccnc(Cl)c3s2)CCN1Cc1cc2c[nH]ccc-2n1` the figure was 25%; with `O=C1[C@@H](NS(=O)(=O)c2ccc(-c3ccon3)s2)CCN1Cc1cc2cc[nH]cc-2n1`, 49%; with `O=C1[C@@H](NS(=O)(=O)c2ccc(-c3ccc(Cl)s3)s2)CCN1Cc1cc2[nH]cccc-2n1`, 42%. On the same count and under the same terms, with `O=C1[C@@H](NS(=O)(=O)c2cc3ccnc(Cl)c3s2)CCN1Cc1cc2[nH]cccc-2n1` the figure was 45%; with `O=C1[C@@H](NS(=O)(=O)c2cc3cccnc3s2)CCN1Cc1cc2c[nH]ccc-2n1`, 18%; with `O=C1[C@@H](NS(=O)(=O)c2ccc(-c3ccncc3)s2)CCN1CCNc1ccncc1`, 41%. The same measure, in the same setting: under `Cc1c(S(=O)(=O)N[C@H]2CCN(Cc3cc4[nH]cccc-4n3)C2=O)sc2ccc(Cl)cc12` stands 40%; under `O=C1[C@@H](NS(=O)(=O)c2cc3nc(Cl)ccc3s2)CCN1Cc1cc2c[nH]ccc-2n1`, 58%; under `O=C1[C@@H](NS(=O)(=O)c2ccc(-c3ccccn3)s2)CCN1Cc1cc2[nH]cccc-2n1`, 8%.

Consider `O=C1[C@@H](NS(=O)(=O)c2nc3cc(Cl)ccc3[nH]2)CCN1Cc1cc2c[nH]ccc-2n1`, for which the inhibition came to 31%. With `O=C1[C@@H](NS(=O)(=O)c2ccc(-c3ccccn3)s2)CCN1Cc1cc2cc[nH]cc-2n1`, the inhibition was 17%. Consider `O=C1[C@@H](NS(=O)(=O)c2cc3c(Cl)nccc3s2)CCN1Cc1cc2c[nH]ccc-2n1`, for which the inhibition came out at 35%.

Consider `O=C1[C@@H](NS(=O)(=O)c2ccc(-c3ccncc3)s2)CCN1Cc1cc2cc[nH]cc-2n1`, for which the inhibition is 50%.

The target is the same in the next assay. The assay is described as follows: Compound was tested for its inhibitory activity against Coagulation factor X at a concentration of 0.7 uM.
`O=C1[C@@H](NS(=O)(=O)c2cc3ncccc3s2)CCN1CCNc1ccncc1` returned an inhibition of 50%.

A further assay has the same target. The assay is described as follows: Compound was tested for its inhibitory activity against Coagulation factor X at a concentration of 0.4 uM.
For `O=C1[C@@H](NS(=O)(=O)c2cc3nc(Cl)ccc3s2)CCN1CCNc1ccncc1`, the inhibition was 50%.

Another assay has the same target. The assay is described as follows: Compound was tested for its inhibitory activity against Coagulation factor X at a concentration of 0.5 uM.
In turn, `Cc1c(S(=O)(=O)N[C@H]2CCN(CCNc3ccncc3)C2=O)sc2cc(Cl)ccc12` yielded an inhibition of 47%. The same measure, in the same setting: under `O=C1[C@@H](NS(=O)(=O)c2cc3cccnc3s2)CCN1Cc1cc2cc[nH]cc-2n1` stands 43%; under `O=C1[C@@H](NS(=O)(=O)c2cc3ccc(Cl)cc3s2)CCN1Cc1cc2[nH]cccc-2n1`, 64%; under `O=C1[C@@H](NS(=O)(=O)c2cc3nc(Cl)ccc3s2)CCN1Cc1cc2[nH]cccc-2n1`, 48%. Same read-out and setting: under `O=C1[C@@H](NS(=O)(=O)c2cc3ccc(Cl)cc3s2)CCN1Cc1cc2c[nH]ccc-2n1` stands 53%; under `O=C1[C@@H](NS(=O)(=O)c2cc3c(Cl)nccc3s2)CCN1Cc1cc2[nH]cccc-2n1`, 50%. Take `O=C1[C@@H](NS(=O)(=O)c2cc3ccnc(Cl)c3s2)CCN1Cc1cc2cc[nH]cc-2n1`: the inhibition turned out to be 48%.
